What is called IC50 is the concentration at which inhibition is half-maximal.

Assay [1] has as its target T1, Amyloid-beta precursor protein (Homo sapiens, UniProt P05067). In words: Inhibition of gamma-secretase assessed as reduction of cell A-beta-40 level.
The target in assay [2] is T1, Amyloid-beta precursor protein. Briefly: Inhibition of gamma-secretase assessed as reduction of membrane A-beta-40 level. The essentials: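 Membrane-based γ-secretase assay with Aβ40 as read-out; IC50 in nM, reported as means of two experiments.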

T1 sequence (P05067 whole entry): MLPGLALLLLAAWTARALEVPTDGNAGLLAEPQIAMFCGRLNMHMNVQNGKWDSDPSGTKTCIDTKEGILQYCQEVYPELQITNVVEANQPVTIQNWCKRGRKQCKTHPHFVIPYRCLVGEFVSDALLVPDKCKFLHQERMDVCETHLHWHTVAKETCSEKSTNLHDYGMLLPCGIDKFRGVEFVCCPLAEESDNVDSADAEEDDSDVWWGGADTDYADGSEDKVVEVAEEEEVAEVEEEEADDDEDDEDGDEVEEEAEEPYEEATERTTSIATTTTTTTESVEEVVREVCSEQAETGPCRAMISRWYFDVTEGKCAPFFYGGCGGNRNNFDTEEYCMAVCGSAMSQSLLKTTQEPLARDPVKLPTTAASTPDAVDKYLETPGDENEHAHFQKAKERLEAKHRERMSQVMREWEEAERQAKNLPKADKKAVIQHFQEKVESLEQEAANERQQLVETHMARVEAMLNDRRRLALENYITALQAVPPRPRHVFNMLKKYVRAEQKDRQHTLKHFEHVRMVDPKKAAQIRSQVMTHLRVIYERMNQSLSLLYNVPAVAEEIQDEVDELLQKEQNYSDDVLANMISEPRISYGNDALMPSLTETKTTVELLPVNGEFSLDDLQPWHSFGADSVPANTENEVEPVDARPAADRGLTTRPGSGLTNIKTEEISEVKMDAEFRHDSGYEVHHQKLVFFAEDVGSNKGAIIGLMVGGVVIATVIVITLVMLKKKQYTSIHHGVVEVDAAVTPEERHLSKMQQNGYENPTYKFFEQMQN

In the case of `CC[C@@H]1CCC[C@H](C2(OC(=O)N3CCC(CCO)(OC)CC3)CC2)N1S(=O)(=O)c1ccc(Cl)cc1` [1-((2R,6R)-1-(4-chlorophenylsulfonyl)-6-ethylpiperidin-2-yl)cyclopropyl 4-(2-hydroxyethyl)-4-methoxypiperidine-1-carboxylate], the values for the IC50 in assay [1] and in assay [2] were 20 nM and 9 nM, respectively.
Turning to `CC[C@@H]1CCC[C@H](C2(OC(=O)N3CCN(C(C)(C)CO)CC3)CC2)N1S(=O)(=O)c1ccc(F)cc1` [1-((2R,6R)-6-ethyl-1-(4-fluorophenylsulfonyl)piperidin-2-yl)cyclopropyl 4-(1-hydroxy-2-methylpropan-2-yl)piperazine-1-carboxylate], the IC50 is 25 nM in assay [1] and 10 nM in assay [2].
`CC[C@@H]1CCC[C@H](C2(OC(=O)N3CCC(N4CCCCC4)CC3)CC2)N1S(=O)(=O)c1cc(F)cc(F)c1` [1-((2R,6R)-1-(3,5-difluorophenylsulfonyl)-6-ethylpiperidin-2-yl)cyclopropyl 4-(piperidin-1-yl)piperidine-1-carboxylate]: the results for the 50% inhibitory concentration (IC50) in assay [1] and in assay [2] were 144 nM and 29 nM, respectively.
In the same order, the values of `CC[C@@H]1CCC[C@H](C2(OC(=O)N3CCN(CCO)[C@@H](C)C3)CC2)N1S(=O)(=O)c1ccc(Cl)cc1` [(S)-1-((2R,6R)-1-(4-chlorophenylsulfonyl)-6-ethylpiperidin-2-yl)cyclopropyl 4-(2-hydroxyethyl)-3-methylpiperazine-1-carboxylate] are 10 nM and 13 nM.
For the compound `O=C(OC1([C@H]2CCC[C@@H](c3cc(F)cc(F)c3)N2S(=O)(=O)c2ccc(Cl)cc2)CC1)N1CCC(N2CCCCC2)CC1` [1-((2R,6S)-1-(4-chlorophenylsulfonyl)-6-(3,5-difluorophenyl)piperidin-2-yl)cyclopropyl 4-(piperidin-1-yl)piperidine-1-carboxylate], the 50% inhibitory concentration (IC50) in assay [2] amounted to 0.3 nM.

Source of the values: BindingDB's records for doi:10.1016/j.bmcl.2007.08.013 (Schering-Plough Research Institute, 2007).
